proCasp3 act = activates human procaspase-3. P42574. recombinant procaspase-3 D3A, Ac-DEVD-pNA absorbance 405 nm. activation, % at 8.5 µM. 0.11% of 330,000 active;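 active = activation above the mean of all tested compounds plus 3 SD, cut at about 21% in these data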
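material = Procaspase-3 D3A mutant | probe or stimulus = Ac-DEVD-pNA | compound = single dose, 8.5 µM nominal compound, 0.8% DMSO | timing = 1 h preincubation, 2 h reaction | measured by = 405 nm absorbance of p-nitroaniline, reads at 0 and 120 min | benchmarks = DMSO-only low control, 5 µM PC-3 D3A high control | repeats = singlicate, each compound tested once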
PolyA inhibitor = inhibitors of polyadenylation in S. cerevisiae | activity score, % at 12 µM | 0.02% of 300,000 active | AID 1875 | S. cerevisiae SKY197-pL101 polyadenylation reporter, beta-gal luminescence; efflux-impaired pdr1/pdr3 knockout yeast; score 100 = 6 SD above DMSO;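 active = lowest replicate activity score at least 50, where 100 means six control SD above control mean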;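 note: yeast exposed to compound for 9 h at 30 °C; higher score means more reporter readthrough which indicates perturbed polyadenylation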
IMP-1 inh = blocks Pseudomonas aeruginosa IMP-1 metallo-beta-lactamase | 0.45% of 290,000 active | inhibition, % at 5.6 µM | purified IMP-1, nitrocefin hydrolysis, epi-absorbance fluorescence;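 active = inhibition above the mean plus 3 SD of all compounds in the same screening run, cut at about 4.5% in these data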
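Assay system: purified recombinant IMP-1 beta-lactamase. Input: IMP-1 0.2 nM before substrate addition. Buffer or medium: Zinc- and detergent-supplemented HEPES buffer, pH 7.1. Schedule: 25 °C, 15 min preincubation, 25 min reaction. Signal: Epi-absorbance fluorescence, 480 nm excitation, 530 nm emission. Evaluation: percent inhibition from optical density relative to buffer-blank wells.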
proCasp7 act = counter-screen: procaspase-7 (human) activation; recombinant procaspase-7, Ac-DEVD-pNA absorbance 405 nm; D23A/D198A/D206A triple mutant, cannot self-cleave; scale: DMSO 0, 5 µM enzyme 100; AID 463210; activation, % at 8.5 µM; 0.093% of 330,000 active;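 active = percent activation above the screen-wide mean plus 3 SD, cut at about 25% in these data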
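buffer or medium = Zinc-free HEPES/NaCl buffer, pH 7.4 | material = Procaspase-7 triple mutant (PC-7 D3A) | input = 2 µM procaspase-7 mutant as dispensed | signal = Epi-absorbance of released pNA at 405 nm, two timepoints | timing = 1 h preincubation, 2 h reaction | replicates = singlicate compound testing | evaluation = % activation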
VIM-2 inhibitor = inhibitors of Pseudomonas aeruginosa VIM-2 metallo-beta-lactamase. purified VIM-2, nitrocefin hydrolysis, epi-absorbance fluorescence. inhibition, % at 5.6 µM. 0.89% of 290,000 active. AID 1527;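 active = inhibition above the mean of all tested compounds plus 3 SD, cutoff set per screening run, cut at about 7.5% in these data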;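 note: red hydrolysis product quenches plate fluorescence so inhibitors raise well fluorescence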
Neddyl block = inhibitors of human cullin neddylation | P61081+Q13564 | TR-FRET cullin neddylation, biochemical | calls only at 25 µM | 0.58% of 360,000 active; in the data active = inhibition above about 36%
Target sequence (P61081 whole entry, looked up): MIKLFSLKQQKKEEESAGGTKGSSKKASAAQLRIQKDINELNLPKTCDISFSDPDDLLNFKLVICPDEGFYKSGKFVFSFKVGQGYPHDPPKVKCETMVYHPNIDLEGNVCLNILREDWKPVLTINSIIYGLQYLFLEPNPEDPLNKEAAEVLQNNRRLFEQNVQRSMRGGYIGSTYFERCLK
Target sequence (Q13564 whole entry, looked up): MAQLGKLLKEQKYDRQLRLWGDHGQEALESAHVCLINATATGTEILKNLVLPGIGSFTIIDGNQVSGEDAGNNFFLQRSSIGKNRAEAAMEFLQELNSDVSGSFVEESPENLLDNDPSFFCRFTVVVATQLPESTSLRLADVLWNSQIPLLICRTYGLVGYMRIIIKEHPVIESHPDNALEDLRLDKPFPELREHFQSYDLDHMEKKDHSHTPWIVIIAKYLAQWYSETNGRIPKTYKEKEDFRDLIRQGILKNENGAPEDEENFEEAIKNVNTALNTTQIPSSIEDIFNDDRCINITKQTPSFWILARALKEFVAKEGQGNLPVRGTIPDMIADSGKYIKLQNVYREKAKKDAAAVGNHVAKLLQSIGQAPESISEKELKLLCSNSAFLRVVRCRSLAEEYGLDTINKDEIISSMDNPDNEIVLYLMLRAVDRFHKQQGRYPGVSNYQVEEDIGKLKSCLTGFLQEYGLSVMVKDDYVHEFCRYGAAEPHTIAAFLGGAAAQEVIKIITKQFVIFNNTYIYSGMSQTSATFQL
Neddyl conf = cullin neddylation inhibition, confirmation | shares compounds with Neddyl block | TR-FRET cullin neddylation biochemical assay | calls only at 25 µM | 13% of 1,800 active | AID 652217; in the data active = inhibition above about 40%;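 note: neddylation substrate is the cullin 1 ring ligase complex with SKP2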
Numbers stand for hits; i = inactive; nt = no result shown; + = active, no number. An excerpt weighted towards active compounds, which were near 1.7% of everything screened.

SMILES	proCasp3 act	PolyA inhibitor	IMP-1 inh	proCasp7 act	VIM-2 inhibitor	Neddyl block	Neddyl conf
CS(=O)(=O)Nc1cccc(C2=NN(C(=O)c3ccco3)C(c3ccco3)C2)c1 (stereo unspecified)	i	i	i	i	i	i	nt
O=C(CCCn1cnc([N+](=O)[O-])n1)Nc1cccc2ccccc12	i	i	37	i	i	i	nt
COC(=O)c1c(NC(=O)Cc2cccs2)sc2c1CCCC2	i	i	4.5	i	i	i	nt
CC(=O)Nc1ccc(NC(=O)c2c(C)nn(Cc3ccccc3Cl)c2C)cc1	i	i	i	i	i	i	nt
CSc1ncccc1C(=O)Nc1cc(Cl)ccc1N1CCOCC1	i	nt	nt	i	nt	i	nt
COc1ccc(/C=C/C(=O)OCC(=O)Nc2nnc(-c3ccccc3)o2)c(OC)c1	nt	nt	nt	nt	nt	i	nt
COc1ccc(-c2csc(Nc3cccnc3)n2)cc1OC	i	i	i	i	11.6	i	nt
CCOC(=O)C(C)Sc1nc(=O)n2ccccc2n1 (stereo unspecified)	i	i	i	i	i	i	nt
COCCCNc1nc2c(-c3ccc(C)cc3)nnn2c2ccccc12	i	i	i	i	i	i	nt
CC(C)(CNC(=O)c1ccccc1NS(C)(=O)=O)N1CCCCC1	i	i	i	i	i	+	i
COc1cc(C(=O)N2CCN(S(=O)(=O)c3ccc(C)cc3)CC2)ccc1OCc1c(C)noc1C	i	i	i	i	i	i	nt
Cc1ccc(Nc2c(-c3ccc(C)o3)nc3ncccn23)cc1	i	57	i	i	i	i	nt
CCS(=O)(=O)Nc1ccc(C2=NN(C(=O)c3ccco3)C(c3cccs3)C2)cc1 (stereo unspecified)	i	i	i	i	i	+	i
COc1cc2ccc(=O)oc2cc1O	i	nt	nt	i	nt	i	nt
CC(=O)Nc1cccc(-c2cc(NC=O)c3ncc(-c4ccc(C(C)=O)cc4)n3c2)c1	nt	nt	nt	nt	nt	+	i
CN(C)c1ccc(/C=C/C(=O)c2ccc(O)cc2)cc1	nt	nt	nt	nt	nt	i	nt
NC(=O)N/N=C/c1coc2ccc3ccccc3c2c1=O	i	i	i	i	i	i	nt
COc1ccc(C(=O)O)nc1C	i	i	i	i	i	i	nt
COc1ccc(N2C(c3cc(OC)cc(OC)c3)=Cc3ccccc3C2CC(C)=O)cc1 (stereo unspecified)	nt	nt	nt	nt	nt	i	nt
CN1CCN(c2ccc(NC(=O)c3ccc(Oc4ccccc4)cc3)cc2)CC1	i	i	i	i	8.3	i	nt
COCc1cc(C)nc2sc(C(=O)OC(C)C)c(N)c12	i	i	i	i	i	nt	nt
COc1ccccc1N(C(=O)c1snc(C(N)=O)c1N)C(C(=O)NCc1ccccc1)c1ccc(O)cc1 (stereo unspecified)	nt	i	i	nt	i	nt	nt
CCCc1cc(=O)n2[nH]c(-c3cc(OC)c(OC)c(OC)c3)nc2n1	i	i	i	i	i	+	i
O=C1NC(c2cccs2)Nc2sc3c(c21)CCCC3 (stereo unspecified)	i	i	i	i	i	+	i
Cc1ccc(-c2nc3ncccn3c2Nc2ccc3c(c2)OCO3)o1	i	i	i	i	i	i	nt
SMILES	proCasp3 act	PolyA inhibitor	IMP-1 inh	proCasp7 act	VIM-2 inhibitor	Neddyl block	Neddyl conf
Cc1csc2ncc(C(=O)NCc3ccco3)c(=O)n12	i	i	i	i	i	+	i
OC1CCN(c2c3c(nc4cc(-c5ccc(F)cc5)nn24)CCC3)CC1	i	i	i	i	i	+	i
S=c1[nH]nc(-c2ccncc2)n1/N=C/C=C/c1ccco1	i	i	i	i	i	i	nt
CCC(C)NC(=O)c1c(N)n(/N=C/c2ccccn2)c2nc3ccccc3nc12 (stereo unspecified)	i	i	i	i	i	+	i
CCC(C)(C)NC(=O)C(c1ccccc1)N(Cc1cccs1)C(=O)Cn1nnc2ccccc21 (stereo unspecified)	i	i	i	i	i	i	nt
CC(=O)Nc1cc(-c2cccc(CO)c2)cn2c(-c3ccc(C(C)=O)cc3)cnc12	nt	nt	nt	nt	nt	+	i
Cc1nnc(SCc2cc(=O)oc3ccc4ccccc4c23)n1Cc1ccccc1	i	i	i	i	i	i	nt
COc1ccc(C(=O)CCC(=O)N2CCN(c3ccc(N4CCOCC4)nn3)CC2)cc1	i	i	i	i	i	+	nt
Cc1ccc(C2C(C(N)=S)=C(N)OC3=C2C(=O)CC(C)(C)C3)cc1 (stereo unspecified)	i	i	i	i	i	i	nt
Cc1ccc[n+](CC(=O)Nc2ccc(Cl)c([N+](=O)[O-])c2)c1	i	i	i	i	8.9	i	nt
CSc1cccc(NC(=S)N(CCCN2CCCC2)Cc2cccs2)c1	i	i	i	i	i	i	nt
CN1CCc2c(sc3c2C(=O)NC(c2ccco2)N3)C1 (stereo unspecified)	i	i	i	i	i	i	nt
Cc1cc(=O)oc2c(C)c(OCC(=O)NCCCN3CCCC3=O)ccc12	i	i	i	i	i	i	nt
COc1ccccc1OCc1nc(C#N)c(NCCCn2ccnc2)o1	i	i	i	i	i	i	nt
O=C(CCCN=C1NS(=O)(=O)c2ccccc21)OCC(=O)N1CCc2ccccc21	i	i	i	i	i	i	nt
CCCC(=O)C1C(=O)CC(C)(C)C(c2cc(C)no2)C1=O (stereo unspecified)	i	i	i	i	i	i	nt
CC(C)n1ncc2c(C(=O)NCCc3ccc(S(N)(=O)=O)cc3)cc(C3CC3)nc21	nt	nt	nt	nt	nt	+	nt
Cc1ccc2oc(=O)c3cc(C(=O)NCCCN4CCc5ccccc5C4)sc3c2c1	i	i	i	i	i	i	nt
COc1ccc2oc3cc(C)[n+]([O-])c(-c4ccc(Cl)cc4)c3c2c1	i	i	i	i	i	+	i
CCCSc1nc(C)c2cc(C)cc(C)c2n1	i	i	i	i	i	i	nt
Cc1nc(N2CCN(Cc3ccc4c(c3)OCO4)CC2)c2oc3ccccc3c2n1	nt	nt	nt	nt	nt	i	nt
COc1cc(C(=O)Nc2sc3c(c2C(=O)O)CCC3)cc(OC)c1OC	i	i	i	i	i	+	nt
COc1ccc(C2C=C(Nc3ccccc3)C(=O)N2c2ccccc2)cc1OC (stereo unspecified)	i	i	i	i	i	i	nt
NC(=O)c1nsc(C(=O)N(c2ccccc2)C(C(=O)NCC2CCCO2)c2cccs2)c1N (stereo unspecified)	i	i	i	i	i	+	i
CCOC(=O)c1nn(-c2ccccc2C)c2nc(CC(C)C)c(C#N)c(=O)n12	i	i	i	i	i	+	i
CC(C)c1ccc(NC(=O)CN2C(=O)NC(Cc3c[nH]c4ccccc34)C2=O)cc1 (stereo unspecified)	i	nt	nt	i	nt	i	nt
S=c1[nH]c(-c2ccccc2)cn1/N=C/c1ccc(Br)cc1	i	i	i	i	i	+	i
